Experimental data as given in ChEMBL document CHEMBL2146394, “Design and synthesis of pyrrolo[3,2-d]pyrimidine HER2/EGFR dual inhibitors: improvement of the physicochemical and pharmacokinetic profiles for potent in vivo anti-tumor efficacy” (Bioorg Med Chem, 2012).

Columns and labels:
[1] = Apparent permeability across basolateral to apical side in human Caco2 cells at 10 umol/L; format: ADME, cell-based; conditions: Caco-2
Summary of the method: (§1)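 Confluent Caco-2 monolayers on collagen-coated polycarbonate Transwell membranes. HBSS with 10 mmol/L HEPES, 15 mmol/L glucose and 1% BSA, pH 7.3–7.5. Compound dosed at 10 µmol/L apically (A→B) or basolaterally (B→A), 37 °C, 5% CO₂. Receivers sampled at 1 and 2 h; LC/MS/MS. Papp from receiver concentration slope; duplicates.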

[2] = Metabolic stability in mouse hepatic microsomes at 1 umol/L after 20 mins; format: ADME; conditions: liver microsomes, read-out: Stability
[3] = molecular target: Receptor tyrosine-protein kinase erbB-2 (Homo sapiens, UniProt P04626); test: Inhibition of human N-terminal DYKDDDD tagged HER2 cytoplasmic domain amino acid 676 to 1255 expressed in baculovirus after 5 mins by scintillation counter
Summary of the method: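 FLAG-purified HER2 cytoplasmic domain in 50 mmol/L Tris-HCl pH 7.5, 5 mmol/L MnCl₂, 0.01% Tween-20, 2 mmol/L DTT, with poly-Glu-Tyr (4:1) and [γ-³²P]ATP. Compound and enzyme preincubated 5 min at room temperature; reaction started with ATP, 10 min at room temperature. Stopped with 10% TCA, filter-harvested, washed with 3% phosphoric acid, scintillation counted.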

[4] = test system: BT-474; test: Antitumor activity against human BT474 cells xenografted in BALB/c nu/nu mouse at 100 mg/kg, po bid administered 14 days measured on day 31 relative to control; format: functional
Summary of the method: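 BT-474 xenografts: 1×10⁷ cells in Matrigel implanted subcutaneously into the right flank of female BALB/c nu/nu mice. Estradiol dipropionate 0.25 mg given intramuscularly on days 0 and 7. Tumours of 200–300 mm³ used. Dosing 100 mg/kg orally bid in 0.5% methylcellulose for 14 days. Volume a×b²/2 by calipers. T/C (%) compared at day 31.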

[5] = test system: BT-474; test: Growth inhibition of HER2 over-expressing human BT474 cells after 5 days; format: functional; conditions: BT-474, 120 h
Summary of the method: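 BT-474 cells kept in RPMI 1640 with 10% heat-inactivated FBS. Seeded at 3×10⁴ cells/well and allowed to attach overnight. Treated continuously with compound for 5 days. Live cells counted with a particle analyzer; GI₅₀ derived.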

[6] = Apparent permeability across apical to basolateral side in human Caco2 cells at 10 umol/L; format: ADME, cell-based; conditions: Caco-2; summary of the method: as §1
[7] = molecular target: Epidermal growth factor receptor (Homo sapiens, UniProt P00533); test: Inhibition of human N-terminal DYKDDDD tagged EGFR cytoplasmic domain amino acid 669 to 1210 expressed in baculovirus after 5 mins by scintillation counter
[8] = Metabolic stability in human hepatic microsomes at 1 umol/L after 20 mins; format: ADME; conditions: liver microsomes, read-out: Stability
Summary of the method: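 Human liver microsomes (0.2 mg/mL protein) with 1 µmol/L compound in 50 mmol/L phosphate pH 7.4 plus an NADPH-generating system (glucose-6-phosphate, β-NADP⁺, G6PDH, MgCl₂). Incubated at 37 °C for 0 and 20 min, stopped with acetonitrile, duplicates. Remaining compound measured by HPLC with photodiode array detection.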

Sequence of Receptor tyrosine-protein kinase erbB-2 (P04626 whole entry, the tested form may be a part): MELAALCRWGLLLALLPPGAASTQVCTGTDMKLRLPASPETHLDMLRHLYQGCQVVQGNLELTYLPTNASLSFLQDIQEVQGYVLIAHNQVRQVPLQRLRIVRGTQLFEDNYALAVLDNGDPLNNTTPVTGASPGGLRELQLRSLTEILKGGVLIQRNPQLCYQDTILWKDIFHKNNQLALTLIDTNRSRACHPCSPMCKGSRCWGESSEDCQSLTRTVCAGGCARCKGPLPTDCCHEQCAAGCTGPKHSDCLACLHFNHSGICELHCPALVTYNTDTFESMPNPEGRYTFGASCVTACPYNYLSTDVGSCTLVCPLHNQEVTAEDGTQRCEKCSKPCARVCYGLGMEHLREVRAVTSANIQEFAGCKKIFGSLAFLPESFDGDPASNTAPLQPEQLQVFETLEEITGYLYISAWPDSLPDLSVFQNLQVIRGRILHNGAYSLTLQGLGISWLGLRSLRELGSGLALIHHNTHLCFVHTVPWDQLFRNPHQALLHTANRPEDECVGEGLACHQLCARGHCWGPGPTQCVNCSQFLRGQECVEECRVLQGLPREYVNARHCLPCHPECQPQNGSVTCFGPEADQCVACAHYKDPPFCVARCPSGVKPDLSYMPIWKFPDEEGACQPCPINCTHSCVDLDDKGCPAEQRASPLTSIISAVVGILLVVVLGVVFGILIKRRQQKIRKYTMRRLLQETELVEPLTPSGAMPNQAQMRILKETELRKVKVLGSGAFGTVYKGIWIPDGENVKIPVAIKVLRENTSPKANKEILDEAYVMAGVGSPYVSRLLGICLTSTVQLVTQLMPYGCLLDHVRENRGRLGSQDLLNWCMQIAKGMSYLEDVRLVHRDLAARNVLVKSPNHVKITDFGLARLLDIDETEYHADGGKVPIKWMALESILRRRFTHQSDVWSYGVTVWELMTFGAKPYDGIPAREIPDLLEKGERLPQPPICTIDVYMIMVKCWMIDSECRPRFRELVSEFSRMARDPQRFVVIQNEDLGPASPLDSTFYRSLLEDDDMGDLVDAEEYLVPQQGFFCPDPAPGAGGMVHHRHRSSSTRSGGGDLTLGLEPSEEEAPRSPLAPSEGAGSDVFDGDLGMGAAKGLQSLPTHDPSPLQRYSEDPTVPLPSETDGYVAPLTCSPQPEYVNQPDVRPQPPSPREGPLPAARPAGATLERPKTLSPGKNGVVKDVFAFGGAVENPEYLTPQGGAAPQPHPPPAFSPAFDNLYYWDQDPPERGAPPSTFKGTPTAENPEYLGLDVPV
Sequence of Epidermal growth factor receptor (P00533 whole entry, the tested form may be a part): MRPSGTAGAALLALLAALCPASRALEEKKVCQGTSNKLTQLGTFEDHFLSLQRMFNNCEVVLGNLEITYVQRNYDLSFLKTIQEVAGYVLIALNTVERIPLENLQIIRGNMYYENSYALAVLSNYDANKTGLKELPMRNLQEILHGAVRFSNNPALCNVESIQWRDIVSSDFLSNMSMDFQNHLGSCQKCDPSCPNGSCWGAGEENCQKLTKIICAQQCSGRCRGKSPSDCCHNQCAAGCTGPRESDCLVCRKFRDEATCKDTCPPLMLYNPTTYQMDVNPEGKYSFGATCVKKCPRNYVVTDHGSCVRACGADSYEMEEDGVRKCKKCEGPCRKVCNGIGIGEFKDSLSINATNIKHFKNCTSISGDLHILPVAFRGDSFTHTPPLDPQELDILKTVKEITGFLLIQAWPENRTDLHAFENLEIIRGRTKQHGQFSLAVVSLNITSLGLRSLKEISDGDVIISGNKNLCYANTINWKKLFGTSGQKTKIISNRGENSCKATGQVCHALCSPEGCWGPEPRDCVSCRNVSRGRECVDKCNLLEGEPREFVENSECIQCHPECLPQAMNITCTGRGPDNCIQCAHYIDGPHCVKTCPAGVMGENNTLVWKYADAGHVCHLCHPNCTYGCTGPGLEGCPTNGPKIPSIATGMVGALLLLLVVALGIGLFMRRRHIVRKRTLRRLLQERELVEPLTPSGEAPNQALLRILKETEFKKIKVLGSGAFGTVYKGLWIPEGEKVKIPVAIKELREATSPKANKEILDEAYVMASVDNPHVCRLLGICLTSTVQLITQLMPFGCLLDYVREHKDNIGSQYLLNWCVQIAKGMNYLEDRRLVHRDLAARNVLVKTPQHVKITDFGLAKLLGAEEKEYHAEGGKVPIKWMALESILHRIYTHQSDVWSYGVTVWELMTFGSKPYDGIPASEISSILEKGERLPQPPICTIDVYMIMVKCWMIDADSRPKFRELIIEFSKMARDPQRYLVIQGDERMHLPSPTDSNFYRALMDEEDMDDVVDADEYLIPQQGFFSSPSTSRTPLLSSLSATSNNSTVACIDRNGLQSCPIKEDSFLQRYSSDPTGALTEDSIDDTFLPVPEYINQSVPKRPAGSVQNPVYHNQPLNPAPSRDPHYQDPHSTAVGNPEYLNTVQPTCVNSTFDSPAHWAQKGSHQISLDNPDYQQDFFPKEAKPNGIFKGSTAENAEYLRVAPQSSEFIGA

Row | SMILES | Papp B→A at 10 µM [1] | microsomal CLint at 1 µM [2] | IC50 [3] | T/C [4] | GI50 [5] | Papp A→B at 10 µM [6] | IC50 [7] | microsomal CLint at 1 µM [8]
1 | CC(C)(C(=O)NCCn1ccc2ncnc(Nc3ccc(Oc4cccc(C(F)(F)F)c4)c(Cl)c3)c21)S(C)(=O)=O | 4.26 ×10⁻⁶ cm/s | 23 µL/min/mg | 17 nM | 43% | 55 nM | 2.87 ×10⁻⁶ cm/s | 47 nM | 38 µL/min/mg
2 | CS(=O)(=O)CC(=O)NCCn1ccc2ncnc(Nc3ccc(Oc4cccc(Cl)c4)c(Cl)c3)c21 | 6.79 ×10⁻⁶ cm/s |  | 2.9 nM |  | 3.9 nM | 0.67 ×10⁻⁶ cm/s | 6.7 nM | 11 µL/min/mg
3 | CC(C(=O)NCCn1ccc2ncnc(Nc3ccc(Oc4cccc(Cl)c4)c(Cl)c3)c21)S(C)(=O)=O (stereo not drawn) |  |  | 4.1 nM |  | 32 nM |  | 9.8 nM | 4 µL/min/mg
